Data set [1] concerns the target T1, Prostaglandin E synthase (Mus musculus) (UniProt Q9JM51).
T1 sequence (whole entry): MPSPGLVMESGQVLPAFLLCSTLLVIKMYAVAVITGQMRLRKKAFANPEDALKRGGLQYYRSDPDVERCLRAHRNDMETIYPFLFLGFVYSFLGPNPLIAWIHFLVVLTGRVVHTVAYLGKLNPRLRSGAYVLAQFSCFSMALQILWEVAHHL
Put plainly: Inhibition of mPGES1 in mouse 3T3L1 cells assessed as reduction in PGE2 production at 1 to 10 ng/ml after 1 hr by ELISA. Format: cell-based. The method, boiled down:
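3T3 cells were treated with compound at 1 and 10 ng/ml. Culture media were collected and secreted PGE2 was measured by ELISA.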
For orientation: An ELISA detects its analyte on a solid surface through an enzyme-linked reagent.

Data set [2] relates to 3T3-L1. As to the kind of experiment: Cytotoxicity against mouse 3T3L1 cells assessed as reduction in cell viability at 10 ng/ml after 6 hrs by alamar blue assay. Format: cell-based. Particulars: 3t3-l1, 6 h.
Data set [3] concerns the target T1, Prostaglandin E synthase (Mus musculus). Put plainly: (§1) Inhibition of mPGES1 in mouse 3T3L1 cells assessed as reduction in PGE2 production after 1 hr by ELISA. Format: cell-based. The method, boiled down:
(§2)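 3T3 cells were treated at four doses and secreted PGE2 was measured by ELISA. IC50 was obtained by four-parameter logistic fit.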

Data set [4] addresses T2, Prostaglandin E synthase (Mus musculus, UniProt Q9JM51).
T2 sequence (Q9JM51 whole entry): T1 sequence (whole entry)
The description is as §1. The data set is classed as cell-based. In short, it runs like this: as §2

For data set [5], the species on record is Homo sapiens. Put plainly: Inhibition of TNFalpha-induced NFkappaB activation (unknown origin) expressed in mouse 3T3L1 cells at 10 ng/µl by luciferase reporter gene assay.
Data set [6] has as its target T1, Prostaglandin E synthase (Mus musculus). Put plainly: Inhibition of mPGES1 in mouse 3T3L1 cells assessed as reduction in PGE2 production at 10 ng/ml after 1 hr by ELISA relative to control; values are per cent of control.

The source made the active and inactive calls. No cut-off for these calls is given here.

As usually defined, the IC50 is the concentration needed to halve the response being measured. The residual activity is the signal under treatment as a percentage of the control signal.

On to `COc1ccc(CCCCCCCc2ccccc2O)cc1`, for which, in data set [1], the inhibition result is “inactive”.
For `COc1ccc(C/C=C/Cc2ccc(OC)cc2)cc1`, in data set [2], the Activity result is reported as “Non-Toxic”. The inhibition entry in data set [3] was “Dose-dependent effect”. For the same molecule, in data set [4], the IC50 came to 12 µM.
Consider `COc1cc(/C=C/C(=O)CC(=O)/C=C/c2ccc(O)c(OC)c2)ccc1O`, for which the inhibition result in data set [5] was “Active”.
Take `COc1ccc(C/C=C/CCCCc2ccc(O)cc2)cc1OC`: the Activity result in data set [2] is recorded as “Non-Toxic”. In addition, the inhibition entry in data set [3] is “Dose-dependent effect”. For the same molecule, the IC50 in data set [4] was found to be 1.7 µM.
With `COc1ccc(C/C=C/CCCCc2ccccc2O)cc1`, in data set [1], the inhibition result is “Active”. Further, the inhibition result in data set [5] was “inactive”.
As for `COc1ccc(C/C=C/CCCCc2ccc(O)cc2)cc1`, the inhibition result in data set [1] was “inactive”.
On to `COc1ccc(CCCCCCCc2ccc(O)cc2)cc1`, for which the inhibition entry in data set [5] is “inactive”.
In the case of `COc1ccc(CCCCCCCc2ccccc2O)cc1OC`, the Activity entry in data set [2] is listed as “Non-Toxic”. In data set [3], the inhibition entry was “Dose-dependent effect”. Also, the IC50 in data set [4] was determined as 17 µM. The inhibition entry in data set [5] was “inactive”.
As for `COc1ccc(CCCCc2ccc(OC)cc2)cc1`, in data set [3], the inhibition result was “Dose-dependent effect”. Besides, the inhibition result in data set [5] is “inactive”.
Turning to `COc1ccc(C/C=C/CCCCc2ccccc2O)cc1OC`, in data set [5], the inhibition result is “inactive”.
For `COc1ccc(CCCCCCCc2ccc(O)cc2)cc1OC`, the Activity result in data set [2] is given as “Non-Toxic”. The inhibition result in data set [3] is “Dose-dependent effect”. Besides, the half-inhibitory concentration (IC50) in data set [4] was determined as 29 µM. Besides, the residual activity in data set [6] amounted to 33%.

Source of the values: ChEMBL document CHEMBL4184113, “Synthesis and PGE2 inhibitory activity of novel diarylheptanoids” (Bioorg Med Chem Lett, 2018).
